Test results taken from ChEMBL document CHEMBL1811897, “Nicotinic acetylcholine receptor efficacy and pharmacological properties of 3-(substituted phenyl)-2β-substituted tropanes” (J Med Chem, 2010).
Activity calls are given as the source filed them.

What was measured:
[1] = target: T1, Neuronal acetylcholine receptor; alpha4/beta2 (Homo sapiens, UniProt P17787+P43681); test: Agonist activity at human alpha4beta2 nAChR in SHEP1 cells assessed as 86Rb+ efflux at 5 nM to 100 uM; assay type: functional, cell-based
T1 sequence (P17787 whole entry): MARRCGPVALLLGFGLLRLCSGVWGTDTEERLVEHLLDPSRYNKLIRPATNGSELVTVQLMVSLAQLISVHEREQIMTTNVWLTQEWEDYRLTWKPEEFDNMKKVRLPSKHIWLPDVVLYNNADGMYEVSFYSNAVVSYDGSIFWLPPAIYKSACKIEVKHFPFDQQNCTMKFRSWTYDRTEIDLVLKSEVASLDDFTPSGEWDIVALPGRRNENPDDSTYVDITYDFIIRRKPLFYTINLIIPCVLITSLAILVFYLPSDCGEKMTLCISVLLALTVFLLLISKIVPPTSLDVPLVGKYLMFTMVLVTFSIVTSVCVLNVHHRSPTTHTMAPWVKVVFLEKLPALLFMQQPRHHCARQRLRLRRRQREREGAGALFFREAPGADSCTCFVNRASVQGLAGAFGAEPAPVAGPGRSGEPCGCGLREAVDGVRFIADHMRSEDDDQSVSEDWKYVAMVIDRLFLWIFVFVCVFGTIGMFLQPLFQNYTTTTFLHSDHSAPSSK
T1 sequence (P43681 whole entry): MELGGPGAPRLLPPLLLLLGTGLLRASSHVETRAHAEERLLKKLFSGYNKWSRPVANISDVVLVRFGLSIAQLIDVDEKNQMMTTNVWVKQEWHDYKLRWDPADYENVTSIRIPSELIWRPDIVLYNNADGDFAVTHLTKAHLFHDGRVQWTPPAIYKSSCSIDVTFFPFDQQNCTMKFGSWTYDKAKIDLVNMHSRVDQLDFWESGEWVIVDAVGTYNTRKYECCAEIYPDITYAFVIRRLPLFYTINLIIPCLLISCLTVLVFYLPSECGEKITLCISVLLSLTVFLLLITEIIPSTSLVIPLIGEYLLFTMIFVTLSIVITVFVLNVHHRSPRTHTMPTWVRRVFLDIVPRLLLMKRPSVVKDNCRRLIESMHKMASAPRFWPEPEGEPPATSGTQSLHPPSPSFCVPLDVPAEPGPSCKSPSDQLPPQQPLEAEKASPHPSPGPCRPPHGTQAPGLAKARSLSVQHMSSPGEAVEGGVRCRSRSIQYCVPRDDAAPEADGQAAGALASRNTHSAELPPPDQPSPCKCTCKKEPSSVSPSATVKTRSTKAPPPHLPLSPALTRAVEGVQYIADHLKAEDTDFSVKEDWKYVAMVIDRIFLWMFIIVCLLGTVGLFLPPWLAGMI
In short: (§1)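 Test ligands were applied alone at ~5 nM to 100 μM in 86Rb+ efflux assays. Cells were TE671/RD (endogenous muscle-type α1*), SH-SY5Y (endogenous α3β4*) or transfected SH-EP1 (human α4β2 or α4β4). Non-specific efflux was subtracted. Intrinsic activity was normalized to specific efflux, defined as efflux with fully efficacious carbamylcholine minus efflux with buffer alone.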

[2] = target: T2, Acetylcholine receptor; alpha1/beta1/delta/gamma (Homo sapiens, UniProt P02708+P07510+P11230+Q07001); test: Antagonist activity against human muscle-type alpha1beta1gammadelta nAChR in TE671/RD cells assessed as inhibition of carbamylcholine induced 86Rb+ efflux; assay type: functional, cell-based
In short: (§2)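 86Rb+ efflux was evoked by carbamylcholine at its EC80–EC90 concentration, with test ligand present. Cells were TE671/RD (α1*), SH-SY5Y (α3β4*) or transfected SH-EP1 (α4β2 or α4β4). For weak antagonists the minimum was fixed at 0%.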

[3] = target: T1, Neuronal acetylcholine receptor; alpha4/beta2; test: Antagonist activity against human alpha4beta2 nAChR in SHEP1 cells assessed as inhibition of carbamylcholine induced 86Rb+ efflux; assay type: functional, cell-based; in short: as §2
[4] = target: T3, Neuronal acetylcholine receptor; alpha4/beta4 (Homo sapiens, UniProt P30926+P43681); test: Agonist activity against human alpha4beta4 nAChR in SHEP1 cells assessed as 86Rb+ efflux at 5 nM to 100 uM; assay type: functional, cell-based; in short: as §1
T3 sequence (P30926 whole entry): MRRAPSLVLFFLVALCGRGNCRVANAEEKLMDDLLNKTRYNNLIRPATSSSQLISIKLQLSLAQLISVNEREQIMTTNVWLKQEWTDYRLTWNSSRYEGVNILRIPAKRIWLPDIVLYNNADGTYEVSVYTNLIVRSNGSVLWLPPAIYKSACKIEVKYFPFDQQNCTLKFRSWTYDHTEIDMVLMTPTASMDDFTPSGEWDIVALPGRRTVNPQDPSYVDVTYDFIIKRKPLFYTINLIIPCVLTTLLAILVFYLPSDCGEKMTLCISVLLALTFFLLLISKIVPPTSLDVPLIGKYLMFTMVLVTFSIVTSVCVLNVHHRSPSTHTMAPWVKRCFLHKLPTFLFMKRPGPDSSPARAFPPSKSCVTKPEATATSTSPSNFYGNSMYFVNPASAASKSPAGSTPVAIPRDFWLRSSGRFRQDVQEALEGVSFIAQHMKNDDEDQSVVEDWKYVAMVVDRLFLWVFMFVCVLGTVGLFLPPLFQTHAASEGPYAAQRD
T3 sequence (P43681 whole entry): as the sequence (P43681 whole entry) above

Mus musculus [5] = test: Antipyretic activity against nicotine-induced hypothermia in ICR mouse assessed as change in rectal temperature dministered subcutaneously 15 mins prior to nicotine challenge and measured after 30 mins of 2.5 mg/kg nicotine challenge; assay type: functional, organism-based; design: dose 2.5 mg/kg, route subcutaneous
In short: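 Male ICR mice (20–25 g) were pretreated with saline or test drug 15 min before s.c. nicotine at 2.5 mg/kg. Rectal temperature was read by thermistor probe (24 mm insertion) just before and 30 min after nicotine, and the change was taken. Ambient temperature was 21–24 °C. AD50 with confidence limits came from ≥4 doses and ≥8 mice per dose.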

[6] = target: Sodium-dependent noradrenaline transporter (Homo sapiens, UniProt P23975); test: Inhibition of human NET expressed in HEK293 cells assessed as inhibition of [3H]NE reuptake after 10 mins by scintillation counting; assay type: cell-based
Sequence of Sodium-dependent noradrenaline transporter (P23975 whole entry): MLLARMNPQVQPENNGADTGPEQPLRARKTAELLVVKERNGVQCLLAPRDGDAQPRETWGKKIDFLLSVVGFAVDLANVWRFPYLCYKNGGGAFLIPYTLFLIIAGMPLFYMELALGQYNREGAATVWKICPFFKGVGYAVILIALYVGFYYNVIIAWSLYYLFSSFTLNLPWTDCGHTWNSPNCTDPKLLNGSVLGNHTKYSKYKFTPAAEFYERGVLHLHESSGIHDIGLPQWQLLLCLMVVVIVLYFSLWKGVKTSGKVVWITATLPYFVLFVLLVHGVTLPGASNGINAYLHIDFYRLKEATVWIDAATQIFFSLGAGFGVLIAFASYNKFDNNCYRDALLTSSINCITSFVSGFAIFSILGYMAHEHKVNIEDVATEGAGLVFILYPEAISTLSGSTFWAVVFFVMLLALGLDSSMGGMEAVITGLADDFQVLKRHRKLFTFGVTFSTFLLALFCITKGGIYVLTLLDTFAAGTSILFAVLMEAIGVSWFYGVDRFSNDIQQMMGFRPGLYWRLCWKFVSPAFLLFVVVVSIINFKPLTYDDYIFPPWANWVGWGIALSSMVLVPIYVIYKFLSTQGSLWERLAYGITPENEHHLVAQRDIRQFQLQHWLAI

Mus musculus [7] = test: Inhibition of nicotine-induced hypolocomotion in ICR mouse assessed as number of photocell interruption dministered subcutaneously 15 mins prior to nicotine challenge and measured after 5 mins of […] nicotine challenge; assay type: functional, organism-based; design: dose 1.5 mg/kg, route subcutaneous
[8] = target: Sodium-dependent serotonin transporter (Homo sapiens, UniProt P31645); test: Inhibition of human SERTexpressed in HEK293 cells assessed as inhibition of [3H]5HT reuptake after 10 mins by scintillation counting; assay type: cell-based
Sequence of Sodium-dependent serotonin transporter (P31645 whole entry): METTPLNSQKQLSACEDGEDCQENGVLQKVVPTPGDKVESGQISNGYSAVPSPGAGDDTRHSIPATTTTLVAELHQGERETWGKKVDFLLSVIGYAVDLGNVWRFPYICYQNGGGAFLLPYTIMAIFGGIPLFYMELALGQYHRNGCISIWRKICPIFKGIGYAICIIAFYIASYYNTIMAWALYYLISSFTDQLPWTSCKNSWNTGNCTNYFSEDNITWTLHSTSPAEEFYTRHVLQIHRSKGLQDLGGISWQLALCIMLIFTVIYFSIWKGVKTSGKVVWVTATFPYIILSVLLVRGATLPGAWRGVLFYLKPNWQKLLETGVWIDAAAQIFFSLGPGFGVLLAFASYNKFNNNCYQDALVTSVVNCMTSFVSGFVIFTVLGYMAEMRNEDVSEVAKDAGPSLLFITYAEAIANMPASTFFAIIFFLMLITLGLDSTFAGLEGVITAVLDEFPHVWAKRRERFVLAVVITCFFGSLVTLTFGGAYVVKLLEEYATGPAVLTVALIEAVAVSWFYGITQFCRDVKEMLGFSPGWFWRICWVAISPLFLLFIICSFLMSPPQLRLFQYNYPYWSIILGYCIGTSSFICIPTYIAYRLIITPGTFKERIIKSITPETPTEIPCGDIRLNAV

Mus musculus [9] = test: Inhibition of nicotine-induced conditioned place preference in ICR mouse assessed as activity count and time spent in chamberdministered subcutaneously 15 mins prior to 0.5 mg/kg nicotine challenge up to 4 days using photosensors; assay type: functional, organism-based; design: dose 0.5 mg/kg, route subcutaneous
In short: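 Unbiased three-compartment CPP in male ICR mice. Day 1: 5 min confinement to the middle compartment, then 15 min free access; mice were grouped by equal bias. Days 2–4: vehicle or test drug s.c. 15 min before nicotine (0.5 mg/kg s.c.) in the paired side, with saline on the opposite side, 20 min sessions. Day 5: drug-free test with photosensor recording. AD50 from ≥3 doses, ≥8 mice per dose.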

Mus musculus [10] = test: Inhibition of nicotine-induced antinociception activity in ICR mouse assessed as latency to remove tail administered subcutaneously 15 mins prior to nicotine challenge and measured after 5 mins of 2.5 mg/kg nicotine challenge by tail-flick test; assay type: functional, organism-based; design: dose 2.5 mg/kg, route subcutaneous
In short: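 Radiant heat was aimed at the upper tail, with a 10 s cutoff. Baseline latency was 2–4 s for each mouse. Response was expressed as %MPE. AD50 with confidence limits came from ≥4 doses and ≥8 mice per dose.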

[11] = target: Cannabinoid receptor 1 (Homo sapiens) (UniProt P21554); test: Positive allosteric modulator activity at CB1 receptor
Sequence of Cannabinoid receptor 1 (Homo sapiens) (P21554 whole entry): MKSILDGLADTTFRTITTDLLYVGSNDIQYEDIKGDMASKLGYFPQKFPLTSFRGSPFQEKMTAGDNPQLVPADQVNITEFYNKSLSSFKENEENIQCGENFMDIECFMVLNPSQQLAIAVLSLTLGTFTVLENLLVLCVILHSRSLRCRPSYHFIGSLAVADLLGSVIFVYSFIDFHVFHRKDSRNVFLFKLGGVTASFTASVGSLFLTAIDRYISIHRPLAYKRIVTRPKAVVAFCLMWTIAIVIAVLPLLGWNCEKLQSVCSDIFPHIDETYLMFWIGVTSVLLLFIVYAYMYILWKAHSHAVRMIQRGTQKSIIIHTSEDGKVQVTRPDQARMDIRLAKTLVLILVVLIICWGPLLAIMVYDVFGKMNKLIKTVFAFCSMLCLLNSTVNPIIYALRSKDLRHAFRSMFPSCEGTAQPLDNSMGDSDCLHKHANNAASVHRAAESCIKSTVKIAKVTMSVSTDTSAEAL

[12] = target: Sodium-dependent dopamine transporter (Homo sapiens, UniProt Q01959); test: Inhibition of human DAT expressed in HEK293 cells assessed as inhibition of [3H]DA reuptake after 10 mins by scintillation counting; assay type: cell-based
Sequence of Sodium-dependent dopamine transporter (Q01959 whole entry): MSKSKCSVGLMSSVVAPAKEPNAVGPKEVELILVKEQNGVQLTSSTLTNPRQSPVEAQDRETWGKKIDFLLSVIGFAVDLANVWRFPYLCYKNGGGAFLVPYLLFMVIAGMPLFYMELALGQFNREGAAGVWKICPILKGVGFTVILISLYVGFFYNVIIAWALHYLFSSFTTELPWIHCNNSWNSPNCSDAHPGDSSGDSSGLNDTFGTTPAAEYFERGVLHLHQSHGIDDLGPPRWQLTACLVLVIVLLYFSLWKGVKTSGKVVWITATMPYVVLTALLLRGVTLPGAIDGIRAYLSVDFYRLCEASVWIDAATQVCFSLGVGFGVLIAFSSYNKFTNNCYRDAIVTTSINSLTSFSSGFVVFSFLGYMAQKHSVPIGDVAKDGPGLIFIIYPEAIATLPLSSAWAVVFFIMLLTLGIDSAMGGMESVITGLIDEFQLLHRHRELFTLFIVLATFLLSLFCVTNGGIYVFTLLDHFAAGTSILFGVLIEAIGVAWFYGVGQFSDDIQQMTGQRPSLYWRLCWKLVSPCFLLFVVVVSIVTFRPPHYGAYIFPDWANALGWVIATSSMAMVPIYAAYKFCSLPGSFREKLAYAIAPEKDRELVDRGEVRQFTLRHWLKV

[13] = target: T2, Acetylcholine receptor; alpha1/beta1/delta/gamma; test: Agonist activity at human muscle-type alpha1beta1gammadelta nAChR in TE671/RD cells assessed as 86Rb+ efflux at 5 nM to 100 uM; assay type: functional, cell-based; in short: as §1
[14] = target: T3, Neuronal acetylcholine receptor; alpha4/beta4; test: Antagonist activity against human alpha4beta4 nAChR in SHEP1 cells assessed as inhibition of carbamylcholine induced 86Rb+ efflux; assay type: functional, cell-based; in short: as §2
Mus musculus [15] = test: Inhibition of nicotine-induced antinociception activity in ICR mouse assessed as paw licking and jumping latency dministered subcutaneously 15 mins prior to nicotine challenge and measured after 5 mins of 2.5 mg/kg nicotine challenge by hot plate test; assay type: functional, organism-based; design: dose 2.5 mg/kg, route subcutaneous
In short: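 Hot plate was held at 55 °C with a 40 s cutoff. End-point was paw lick or jump. Control latency was measured twice, ≥10 min apart. Response was calculated as %MPE. Groups of 8–12; AD50 from ≥4 doses.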

Cc1ccc([C@H]2C[C@@H]3CC[C@H]([C@H]2c2cc(-c4ccc(Cl)cc4)no2)N3C)cc1
Activity [1]: inactive
IC50 [2]: 95 µM
IC50 [3]: 942 µM
Activity [4]: inactive
IC50 (Mus musculus [5]): > 20 mg/kg
IC50 [6]: 310 nM
IC50 (Mus musculus [7]): 8.7 mg/kg
IC50 [8]: > 100 µM
IC50 (Mus musculus [9]): 0.013 mg/kg
IC50 (Mus musculus [10]): > 20 mg/kg
Activity [11]: Active
IC50 [12]: 11 nM
Activity [13]: inactive
IC50 [14]: 57 µM
IC50 (Mus musculus [15]): > 20 mg/kg
